Source: ChEMBL document CHEMBL3588757, “Structure-based design, synthesis and biological testing of piperazine-linked bis-epipodophyllotoxin etoposide analogs” (Bioorg Med Chem, 2015)
Active and inactive are the calls of the source. The calls are words filed in the database; no cut-off is given here.

How the values were obtained:
SK-MEL-28 = test: Cytotoxicity against human SK-MEL-28 cells assessed as cell growth at 10 uM; format: functional; settings: read-out: Activity
SK-MEL-2 = test: Cytotoxicity against human SK-MEL-2 cells assessed as cell growth at 10 uM; format: functional; settings: read-out: Activity
[1] = target: DNA topoisomerase 2-alpha (Homo sapiens) (UniProt P11388); test: Inhibition of full-length human recombinant topoisomerase 2-alpha-mediated decatenation activity of kDNA by ethidium bromide based gel-assay
Chain of DNA topoisomerase 2-alpha (Homo sapiens) (P11388 whole entry): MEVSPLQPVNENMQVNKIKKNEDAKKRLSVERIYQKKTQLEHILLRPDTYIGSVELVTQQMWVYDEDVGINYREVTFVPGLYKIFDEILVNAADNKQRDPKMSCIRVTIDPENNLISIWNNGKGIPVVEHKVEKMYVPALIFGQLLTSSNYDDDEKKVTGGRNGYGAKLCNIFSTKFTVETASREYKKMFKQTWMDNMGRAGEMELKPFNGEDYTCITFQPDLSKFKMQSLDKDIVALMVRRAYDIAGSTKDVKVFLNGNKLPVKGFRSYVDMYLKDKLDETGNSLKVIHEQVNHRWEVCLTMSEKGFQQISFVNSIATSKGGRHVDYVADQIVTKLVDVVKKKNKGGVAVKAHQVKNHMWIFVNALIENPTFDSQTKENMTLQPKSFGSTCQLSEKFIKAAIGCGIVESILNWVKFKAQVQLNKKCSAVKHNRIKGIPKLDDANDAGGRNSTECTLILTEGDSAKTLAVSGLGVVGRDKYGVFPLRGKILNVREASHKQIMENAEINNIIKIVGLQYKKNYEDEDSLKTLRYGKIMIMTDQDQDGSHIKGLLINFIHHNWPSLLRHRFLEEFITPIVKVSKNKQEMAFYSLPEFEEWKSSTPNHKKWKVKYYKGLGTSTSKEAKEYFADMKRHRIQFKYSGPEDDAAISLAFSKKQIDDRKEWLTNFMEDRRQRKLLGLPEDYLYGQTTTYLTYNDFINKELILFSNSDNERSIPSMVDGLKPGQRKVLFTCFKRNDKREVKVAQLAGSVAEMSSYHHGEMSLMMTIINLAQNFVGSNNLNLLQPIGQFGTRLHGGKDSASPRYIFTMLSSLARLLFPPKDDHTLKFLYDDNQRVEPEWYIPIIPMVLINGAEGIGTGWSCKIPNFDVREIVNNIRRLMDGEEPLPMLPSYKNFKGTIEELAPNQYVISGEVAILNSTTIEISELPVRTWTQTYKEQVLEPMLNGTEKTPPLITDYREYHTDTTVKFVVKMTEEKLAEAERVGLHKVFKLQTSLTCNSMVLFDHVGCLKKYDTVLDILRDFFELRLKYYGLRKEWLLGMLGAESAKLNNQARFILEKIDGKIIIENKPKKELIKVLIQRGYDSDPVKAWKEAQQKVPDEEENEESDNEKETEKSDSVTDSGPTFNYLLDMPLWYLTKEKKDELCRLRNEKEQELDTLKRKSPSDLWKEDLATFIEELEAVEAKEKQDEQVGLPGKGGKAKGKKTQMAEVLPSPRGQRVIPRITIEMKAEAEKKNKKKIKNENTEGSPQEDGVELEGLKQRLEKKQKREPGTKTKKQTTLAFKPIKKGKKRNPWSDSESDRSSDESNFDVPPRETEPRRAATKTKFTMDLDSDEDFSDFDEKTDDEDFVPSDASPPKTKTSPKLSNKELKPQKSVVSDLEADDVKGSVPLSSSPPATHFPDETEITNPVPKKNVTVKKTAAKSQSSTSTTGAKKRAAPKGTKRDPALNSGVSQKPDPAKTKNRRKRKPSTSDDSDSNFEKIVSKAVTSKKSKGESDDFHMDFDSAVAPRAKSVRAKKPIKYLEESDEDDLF

SNB-19 = test: Cytotoxicity against human SNB19 cells assessed as cell growth at 10 uM; format: functional; settings: read-out: Activity
CCRF-CEM = test: Cytotoxicity against human CCRF-CEM cells assessed as cell growth at 10 uM; format: functional; settings: read-out: Activity
IGROV-1 = test: Cytotoxicity against human IGROV1 cells assessed as cell growth at 10 uM; format: functional; settings: read-out: Activity
NCI-H23 = test: Cytotoxicity against human NCI-H23 cells assessed as cell growth at 10 uM; format: functional; settings: read-out: Activity
K562 [2] = test: Cytotoxicity against human K562 cells assessed as cell growth inhibition after 72 hrs by MTS assay; format: functional, cell-based; settings: K562, 72 h
[3] = Cytotoxicity against human Hs578T cells assessed as cell growth at 10 uM; format: functional; settings: Hs-578T, read-out: Activity
U-251 = test: Cytotoxicity against human U251 cells assessed as cell growth at 10 uM; format: functional; settings: read-out: Activity
NCI-H322M = test: Cytotoxicity against human NCI-H322M cells assessed as cell growth at 10 uM; format: functional; settings: read-out: Activity
HOP-62 = test: Cytotoxicity against human HOP62 cells assessed as cell growth at 10 uM; format: functional; settings: read-out: Activity
OVCAR-4 = test: Cytotoxicity against human OVCAR4 cells assessed as cell growth at 10 uM; format: functional; settings: read-out: Activity
PC-3 = test: Cytotoxicity against human PC3 cells assessed as cell growth at 10 uM; format: functional; settings: read-out: Activity
A549 = test: Cytotoxicity against human A549/ATCC cells assessed as cell growth at 10 uM; format: functional; settings: read-out: Activity
SK-MEL-5 = test: Cytotoxicity against human SK-MEL-5 cells assessed as cell growth at 10 uM; format: functional; settings: read-out: Activity
HCT-15 = test: Cytotoxicity against human HCT15 cells assessed as cell growth at 10 uM; format: functional; settings: read-out: Activity
786-0 = test: Cytotoxicity against human 786-0 cells assessed as cell growth at 10 uM; format: functional; settings: read-out: Activity
COLO 205 = test: Cytotoxicity against human COLO205 cells assessed as cell growth at 10 uM; format: functional; settings: read-out: Activity
SW-620 = test: Cytotoxicity against human SW620 cells assessed as cell growth at 10 uM; format: functional; settings: read-out: Activity
BT-549 = test: Cytotoxicity against human BT549 cells assessed as cell growth at 10 uM; format: functional; settings: read-out: Activity
OVCAR-5 = test: Cytotoxicity against human OVCAR5 cells assessed as cell growth at 10 uM; format: functional; settings: read-out: Activity
K562 [4] = test: Relative resistance, ratio of IC50 for etoposide-resistant human K/VP.5 cells to IC50 for human K562 cells; format: functional
ACHN = test: Cytotoxicity against human ACHN cells assessed as cell growth at 10 uM; format: functional; settings: read-out: Activity
SR = test: Cytotoxicity against human SR cells assessed as cell growth at 10 uM; format: functional; settings: read-out: Activity
MDA-MB-435 = test: Cytotoxicity against human MDA-MB-435 cells assessed as cell growth at 10 uM; format: functional; settings: read-out: Activity
HCC 2998 = test: Cytotoxicity against human HCC2998 cells assessed as cell growth at 10 uM; format: functional; settings: read-out: Activity
MCF7 = test: Cytotoxicity against human MCF7 cells assessed as cell growth at 10 uM; format: functional; settings: read-out: Activity
OVCAR-8 = test: Cytotoxicity against human OVCAR8 cells assessed as cell growth at 10 uM; format: functional; settings: read-out: Activity
NCI-H460 = test: Cytotoxicity against human NCI-H460 cells assessed as cell growth at 10 uM; format: functional; settings: read-out: Activity
[5] = Cytotoxicity against human NCI-ADR-RES cells assessed as cell growth at 10 uM; format: functional; settings: read-out: Activity
UACC-62 = test: Cytotoxicity against human UACC62 cells assessed as cell growth at 10 uM; format: functional; settings: read-out: Activity
DU-145 = test: Cytotoxicity against human DU145 cells assessed as cell growth at 10 uM; format: functional; settings: read-out: Activity
MDA-MB-231 = test: Cytotoxicity against human MDA-MB-231/ATCC cells assessed as cell growth at 10 uM; format: functional; settings: read-out: Activity
HCT-116 = test: Cytotoxicity against human HCT116 cells assessed as cell growth at 10 uM; format: functional; settings: read-out: Activity
HT-29 = test: Cytotoxicity against human HT-29 cells assessed as cell growth at 10 uM; format: functional; settings: read-out: Activity
MDA-MB-468 = test: Cytotoxicity against human MDA-MB-468 cells assessed as cell growth at 10 uM; format: functional; settings: read-out: Activity
SN12C = test: Cytotoxicity against human SN12C cells assessed as cell growth at 10 uM; format: functional; settings: read-out: Activity
MOLT-4 = test: Cytotoxicity against human MOLT4 cells assessed as cell growth at 10 uM; format: functional; settings: read-out: Activity
SF-295 = test: Cytotoxicity against human SF295 cells assessed as cell growth at 10 uM; format: functional; settings: read-out: Activity
K562 [6] = test: Cytotoxicity against human K562 cells assessed as cell growth at 10 uM; format: functional; settings: read-out: Activity
CAKI-1 = test: Cytotoxicity against human Caki1 cells assessed as cell growth at 10 uM; format: functional; settings: read-out: Activity
UACC-257 = test: Cytotoxicity against human UACC257 cells assessed as cell growth at 10 uM; format: functional; settings: read-out: Activity
Malme-3M = test: Cytotoxicity against human MALME-3M cells assessed as cell growth at 10 uM; format: functional; settings: read-out: Activity
A498 = test: Cytotoxicity against human A498 cells assessed as cell growth at 10 uM; format: functional; settings: read-out: Activity
OVCAR-3 = test: Cytotoxicity against human OVCAR3 cells assessed as cell growth at 10 uM; format: functional; settings: read-out: Activity
UO-31 = test: Cytotoxicity against human UO31 cells assessed as cell growth at 10 uM; format: functional; settings: read-out: Activity
HL-60(TB) = test: Cytotoxicity against human HL-60(TB) cells assessed as cell growth at 10 uM; format: functional; settings: read-out: Activity
[7] = target: DNA topoisomerase 2-alpha (Homo sapiens) (UniProt P11388); test: Inhibition of full-length human recombinant topoisomerase 2-alpha mediated relaxation and cleavage of supercoiled pBR322 plasmid DNA to linear DNA by ethidium bromide staining based gel electrophoresis assay
Summary of the method: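 Recombinant full-length human topoisomerase IIα with supercoiled pBR322 DNA at 37 °C. Components mixed on ice before drug addition. Complexes trapped with SDS; products run on ethidium bromide gels. Linear DNA identified against a HindIII-linearized marker; repeated on three days.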

SNB-75 = test: Cytotoxicity against human SNB75 cells assessed as cell growth at 10 uM; format: functional; settings: read-out: Activity
SF-268 = test: Cytotoxicity against human SF268 cells assessed as cell growth at 10 uM; format: functional; settings: read-out: Activity
M14 = test: Cytotoxicity against human M14 cells assessed as cell growth at 10 uM; format: functional; settings: read-out: Activity
NCI-H226 = test: Cytotoxicity against human NCI-H226 cells assessed as cell growth at 10 uM; format: functional; settings: read-out: Activity
[8] = Cytotoxicity against etoposide-resistant human K/VP.5 cells assessed as cell growth inhibition after 72 hrs by MTS assay; format: functional, cell-based; settings: K/VP.5, 72 h
Summary of the method: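 K/VP.5 cells are a K562-derived subline, 26-fold etoposide-resistant, with decreased topoisomerase IIα mRNA and protein. Cells were grown in suspension in αMEM with 10% fetal calf serum. Drugs were given from DMSO stocks, with final DMSO typically 0.4% or less. Read-out was MTS absorbance after 72 h. Typically nine concentrations were run in duplicate on two days. IC50 came from a four-parameter logistic fit.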

RXF 393 = test: Cytotoxicity against human RXF393 cells assessed as cell growth at 10 uM; format: functional; settings: read-out: Activity
KM12 = test: Cytotoxicity against human KM12 cells assessed as cell growth at 10 uM; format: functional; settings: read-out: Activity
HOP-92 = test: Cytotoxicity against human HOP92 cells assessed as cell growth at 10 uM; format: functional; settings: read-out: Activity
RPMI-8226 = test: Cytotoxicity against human RPMI8226 cells assessed as cell growth at 10 uM; format: functional; settings: read-out: Activity
SF-539 = test: Cytotoxicity against human SF539 cells assessed as cell growth at 10 uM; format: functional; settings: read-out: Activity
TK-10 = test: Cytotoxicity against human TK10 cells assessed as cell growth at 10 uM; format: functional; settings: read-out: Activity
T47D = test: Cytotoxicity against human T47D cells assessed as cell growth at 10 uM; format: functional; settings: read-out: Activity
SK-OV-3 = test: Cytotoxicity against human SKOV3 cells assessed as cell growth at 10 uM; format: functional; settings: read-out: Activity

COc1cc([C@@H]2c3cc4c(cc3[C@@H](NC(=O)CN3CCN(CCCN5CCN(CC(=O)N[C@@H]6c7cc8c(cc7[C@@H](c7cc(OC)c(O)c(OC)c7)[C@H]7C(=O)OC[C@@H]76)OCO8)CC5)CC3)[C@H]3COC(=O)[C@H]23)OCO4)cc(OC)c1O
growth at 10 µM (SK-MEL-28): 85.9% | growth at 10 µM (SK-MEL-2): 101% | inhibition [1]: Active | growth at 10 µM (SNB-19): 59.3% | growth at 10 µM (CCRF-CEM): 12.8% | growth at 10 µM (IGROV-1): 71.8% | growth at 10 µM (NCI-H23): 84.2% | IC50 (K562 [2]): 0.525 µM | growth at 10 µM [3]: 95.2% | growth at 10 µM (U-251): 45.1% | growth at 10 µM (NCI-H322M): 104% | growth at 10 µM (HOP-62): 75.9% | growth at 10 µM (OVCAR-4): 95.6% | growth at 10 µM (PC-3): 79.8% | growth at 10 µM (A549): 47% | growth at 10 µM (SK-MEL-5): 77.6% | growth at 10 µM (HCT-15): 98.6% | growth at 10 µM (786-0): 95.9% | growth at 10 µM (COLO 205): 53.9% | growth at 10 µM (SW-620): 54.9% | growth at 10 µM (BT-549): 69.6% | growth at 10 µM (OVCAR-5): 102% | Ratio IC50 (K562 [4]): 14.2 | growth at 10 µM (ACHN): 92.5% | growth at 10 µM (SR): 15.2% | growth at 10 µM (MDA-MB-435): 88.6% | growth at 10 µM (HCC 2998): 97.8% | growth at 10 µM (MCF7): 26% | growth at 10 µM (OVCAR-8): 95.5% | growth at 10 µM (NCI-H460): 24.3% | growth at 10 µM [5]: 103% | growth at 10 µM (UACC-62): 56.4% | growth at 10 µM (DU-145): 83.5% | growth at 10 µM (MDA-MB-231): 93.9% | growth at 10 µM (HCT-116): 64.6% | growth at 10 µM (HT-29): 89.5% | growth at 10 µM (MDA-MB-468): 93.8% | growth at 10 µM (SN12C): 57.8% | growth at 10 µM (MOLT-4): 10.9% | growth at 10 µM (SF-295): 94.5% | growth at 10 µM (K562 [6]): 61.9% | growth at 10 µM (CAKI-1): 97% | growth at 10 µM (UACC-257): 79.7% | growth at 10 µM (Malme-3M): 68.1% | growth at 10 µM (A498): 65% | growth at 10 µM (OVCAR-3): 98.2% | growth at 10 µM (UO-31): 93.1% | growth at 10 µM (HL-60(TB)): 26.7% | Effect on topoisomerase 2-alpha DNA cleavage (qualitative) [7]: Dose-dependent effect | growth at 10 µM (SNB-75): 66.8% | growth at 10 µM (SF-268): 69.6% | growth at 10 µM (M14): 95.4% | growth at 10 µM (NCI-H226): 86% | IC50 [8]: 7.5 µM | growth at 10 µM (RXF 393): 90.2% | growth at 10 µM (KM12): 87.9% | growth at 10 µM (HOP-92): 65.7% | growth at 10 µM (RPMI-8226): 63.4% | growth at 10 µM (SF-539): 77.8% | growth at 10 µM (TK-10): 88.7% | growth at 10 µM (T47D): 56.9% | growth at 10 µM (SK-OV-3): 96.7%
